The list is not random: actives were taken first. Their share in the collection is about 3.7%.
hERG protect – hERG rescue from dofetilide block, primary screen, cell-based, CHO-hERG, FluxOR thallium flux, dofetilide IC70 | Voltage-gated inwardly rectifying potassium channel KCNH2 (Homo sapiens), Q12809 | dofetilide IC70 present | activation (rescue from dofetilide block), less the hit threshold, % at 10 µM | 0.51% of 310,000 active | AID 1511, 2009;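 active = activation above the mean of controls blocked by dofetilide plus 5 SD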;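 also: thallium influx through hERG after potassium depolarization seen as dye fluorescence rise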
KCNK9 inh-1 – KCNK9 potassium channel inhibitors, primary screen, HEK293 cells, thallium flux. FluxOR thallium flux fluorescence; hits give low values. B-score at 10 µM. 1.2% of 310,000 active. AID 488922, 2010;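 active = ratio B-score over 3 SD below the library mean, with starting fluorescence within 5 SD of its mean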;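 also: negative B-score means less thallium flux so channel inhibition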
Kir21 block – inhibitors of mouse Kir2.1 inward-rectifier potassium channel | 0.85% of 310,000 active | HEK293-Kir2.1, FluxOR thallium flux fluorescence; hits give low values | Inward rectifier potassium channel 2 (Mus musculus), P35561 | B-score at 10 µM | AID 1672, 2009;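 active = fluorescence ratio B-score at or below minus 3 SD of library scores, with starting-brightness B-score within 2 SD, cut at about -4.2 in these data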;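 also: channel flux triggered by added potassium and thallium sulfate stimulus; B-score of peak minus minimum fluorescence over baseline after thallium stimulus; more negative B-score means stronger Kir2.1 block with less thallium influx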
Target sequence (P35561 whole entry, looked up): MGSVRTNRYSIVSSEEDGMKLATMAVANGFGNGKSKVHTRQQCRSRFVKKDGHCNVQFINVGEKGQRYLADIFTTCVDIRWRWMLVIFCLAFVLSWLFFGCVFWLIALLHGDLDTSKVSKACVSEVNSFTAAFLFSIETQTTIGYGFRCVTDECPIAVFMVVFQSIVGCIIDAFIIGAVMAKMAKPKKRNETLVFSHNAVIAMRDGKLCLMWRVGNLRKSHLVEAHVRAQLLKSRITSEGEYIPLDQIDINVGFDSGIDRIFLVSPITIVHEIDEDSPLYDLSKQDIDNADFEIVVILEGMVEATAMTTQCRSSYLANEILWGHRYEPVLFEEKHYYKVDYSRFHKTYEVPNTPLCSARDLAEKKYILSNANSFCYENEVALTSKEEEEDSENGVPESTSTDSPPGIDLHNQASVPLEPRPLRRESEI
KCNQ1 pot – potentiators or activators of KCNQ1 channel, primary screen, cell-based, thallium flux, high-throughput; CHO-K1 KCNQ1, thallium flux FluxOR fluorescence; hits give high values; B-score at 10 µM; 0.35% of 310,000 active; AID 2648, 2010;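 active = fluorescence ratio B-score, a plate-corrected score, at least three library SD, with initial intensity B-score within 5 SD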
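assay system = KCNQ1-transfected CHO-K1 cells | medium = assay buffer with matched DMSO | probe or stimulus = depolarizing K+/Tl+ stimulus, K2SO4 and Tl2SO4 each 12.5 mM in 5x stock | dosing = single dose | incubation = dye 90 min, compound 20 min, room temperature | detection = kinetic FluxOR fluorescence, 10 s baseline plus 110 s post-stimulus | evaluation = ratio B score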
KCNK3 block – human KCNK3 channel inhibitors, primary screen, CHO cells, FluxOR thallium flux, B-score; AID 602410, 2012; Potassium channel subfamily K member 3 (Homo sapiens), O14649; FluxOR fluorescence; hits give low values; 0.84% of 340,000 active; B-score at 10 µM;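 active = B-score under library mean minus 4 SD, starting fluorescence ratio at most library mean plus 5 SD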;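 also: more negative B-score means stronger inhibition of thallium flux through KCNK3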
KCNQ1 block – inhibitors of human KCNQ1 channel, primary screen, cell-based, thallium flux, high-throughput; Potassium voltage-gated channel subfamily KQT member 1 (Homo sapiens), P51787; B-score at 10 µM; 1.3% of 310,000 active; CHO-K1 KCNQ1, FluxOR thallium flux fluorescence; hits give high values;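 active = compounds whose thallium flux B-score, printed positive for inhibition, exceeds three library SD while starting fluorescence stays within three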;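 also: channel opened by potassium depolarization with thallium stimulus after 20 min compound exposure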
hERG inh – hERG channel inhibition, counter-screen for Kir2.1 inhibitor project, cell-based, thallium flux; shares compounds with Kir21 block; hERG-expressing cells; inhibition, % at 10 µM; 20% of 320 active; AID 2236, 2010;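 also: host cells are CHO cells stably expressing hERG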
KCNK9 inh-2 – KCNK9 channel inhibition, selectivity assay for Kir2.1 inhibitor project, cell-based; 5% of 320 active; shares compounds with Kir21 block; inhibition, % at 10 µM; AID 2329, 2010; KCNK9-expressing cells, ion flux inhibition
Kir2-1 patch inh – mouse Kir2.1 channel blockers, Kir2.1 inhibitor project, cell-based, secondary, automated electrophysiology | 71% of 320 active | Kir2.1 cells, automated patch-clamp current inhibition | inhibition, % at 25 µM | shares compounds with Kir21 block
* hit, by the source's call. Unless noted, no rule for the calls is given here.

How did Cc1nc(-c2ccc(F)cc2)c(CC(=O)N(C)CC(=O)Nc2ccc(F)cc2)s1 do in these assays?
hERG protect: -6; KCNK9 inh-1: inactive; Kir21 block: 0.55; KCNQ1 pot: inactive; KCNK3 block: inactive; KCNQ1 block: inactive

What do the screens show for `CC(NCCC(Cc1ccccc1)c1ccco1)c1ccccc1` (stereo unspecified)?
hERG protect: -22; KCNK9 inh-1: inactive; Kir21 block: -14*; KCNQ1 pot: inactive; KCNK3 block: inactive; KCNQ1 block: inactive; hERG inh: inactive; KCNK9 inh-2: inactive; Kir2-1 patch inh: inactive

How did O=C(O)C(=Cc1cccc([N+](=O)[O-])c1)c1ccc(Cl)cc1 do in these assays?
KCNK3 block: inactive

What do the screens show for `CCOc1cc(C)c(Cl)cc1S(=O)(=O)NCc1ccco1`?
hERG protect: -13; KCNK9 inh-1: inactive; Kir21 block: -8*; KCNQ1 pot: inactive; KCNK3 block: inactive; KCNQ1 block: inactive; hERG inh: inactive; KCNK9 inh-2: inactive; Kir2-1 patch inh: 31%*

How did C#CCNC(=O)C1=C[C@@H](c2ccc(C#C)cc2)C[C@@H](OCc2ccc(CO)cc2)O1 do in these assays?
hERG protect: -11; KCNK9 inh-1: inactive; Kir21 block: -6.3*; KCNQ1 pot: inactive; KCNK3 block: inactive; KCNQ1 block: inactive; hERG inh: inactive; KCNK9 inh-2: inactive; Kir2-1 patch inh: 6.4%*

How did Clc1ccc(-c2csc(N3CCOCC3)n2)cc1 do in these assays?
hERG protect: -9; KCNK9 inh-1: inactive; Kir21 block: -0.11; KCNQ1 pot: inactive; KCNK3 block: inactive; KCNQ1 block: inactive

How did COc1ccc(-c2ccc(OC)c([C@H]3[C@@H]4C=CCC[C@@]4(C)C(=O)N3Cc3ccccc3)c2)cc1OC do in these assays?
hERG protect: -16; KCNK9 inh-1: inactive; Kir21 block: 0.44; KCNQ1 pot: inactive; KCNK3 block: inactive; KCNQ1 block: inactive

Results for Cc1ccc(OCC(O)CNCc2ccc(F)cc2)cc1 (stereo unspecified) ?
hERG protect: -8; KCNK9 inh-1: inactive; Kir21 block: -8.8*; KCNQ1 pot: inactive; KCNK3 block: inactive; KCNQ1 block: inactive; hERG inh: inactive; KCNK9 inh-2: inactive; Kir2-1 patch inh: 77%*

How did Cc1ccc2nc(CCCc3nc4ccc(C)cc4[nH]3)[nH]c2c1 do in these assays?
hERG protect: -9; KCNK9 inh-1: inactive; Kir21 block: -8.6*; KCNQ1 pot: inactive; KCNK3 block: inactive; KCNQ1 block: inactive; hERG inh: inactive; KCNK9 inh-2: inactive; Kir2-1 patch inh: inactive

What do the screens show for `CCOC(=O)c1cc2c(ccc3ccccc32)oc1=O`?
hERG protect: -6; KCNK9 inh-1: inactive; Kir21 block: -0.42; KCNQ1 pot: inactive; KCNK3 block: inactive; KCNQ1 block: inactive

Results for CC(=O)N1CC(C)Sc2ccc(S(=O)(=O)NC3CCCCC3C)cc21 (stereo unspecified) ?
hERG protect: -6; KCNK9 inh-1: inactive; Kir21 block: -0.03; KCNQ1 pot: inactive; KCNK3 block: inactive; KCNQ1 block: inactive

High-throughput results (PubChem BioAssay)
